Results from ChEMBL document CHEMBL1143502, “Fluorescent metal ion indicators based on benzoannelated crown systems: a green fluorescent indicator for intracellular sodium ions” (Bioorg Med Chem Lett, 2005).

Experiments:
Type in all cases: functional
[1] = The in vitro binding constant in presence of K+ was reported
Outline: (§1)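 Fluorescence titration in pH 7.0 buffer series (50 mM MOPS, pH set with tetramethylammonium hydroxide) containing 0–1000 mM of the monovalent cation (Li+, Na+, K+ or Rb+) at 20 °C. Kd (mM) was taken from the intensity change with cation concentration, alongside the response S = I[bound]/I[free].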

[2] = The in vitro binding constant in presence of Rb+ was reported; outline: as §1
[3] = The in vitro binding constant in presence of Li+ was reported; outline: as §1

SMILES | Kd [1] [mM] | Kd [2] [mM] | Kd [3] [mM]
COC(=O)CN1CCOCCOCCOCCOc2cc(-c3c4cc(F)c(=O)cc-4oc4cc(O)c(F)cc34)ccc21 | 291 | 319 | 142
COC(=O)CN1CCOCCOCCOCCOc2cc(C3=C4C(C)=CC(C)=[N+]4[B-](F)(F)n4c(C)cc(C)c43)ccc21 | 170 | – | –
COC(=O)CN1CCOCCOCCOCCOc2cc(-c3c4ccc(=[N+](C)C)cc-4oc4cc(N(C)C)ccc34)ccc21 | 254 | – | –
COC(=O)CN1CCOCCOCCOCCOc2cc(NC(=O)c3ccc(-c4c5cc(F)c(=O)cc-5oc5cc(O)c(F)cc45)c(C(=O)O)c3)ccc21 | 144 | 157 | 65
COC(=O)CN1CCOCCOCCOCCOCCOc2cc(-c3c4cc(F)c(=O)cc-4oc4cc(O)c(F)cc34)ccc21 | 11 | 25 | –
COCCN1CCOCCOCCOCCOc2cc(-c3c4cc(F)c(=O)cc-4oc4cc(O)c(F)cc34)ccc21 | 269 | – | –
COC(=O)CN1CCOCCOCCOc2cc(-c3c4cc(F)c(=O)cc-4oc4cc(O)c(F)cc34)ccc21 | 978 | 376 | 438
